The values that follow come from ChEMBL document CHEMBL2203280, “Bicyclic peptidomimetics targeting secreted aspartic protease 2 (SAP2) from Candida albicans reveal a constrained inhibitory chemotype” (Bioorg Med Chem, 2012).

As a reminder, the Ki is a dissociation constant, usually derived from enzyme kinetics or from competition with a known ligand. A low value points to higher affinity. As usually defined, the IC50 is the point on the concentration scale where inhibition reaches its midpoint. Read a low IC50 as higher potency.

T1 sequence (P0CS83 whole entry): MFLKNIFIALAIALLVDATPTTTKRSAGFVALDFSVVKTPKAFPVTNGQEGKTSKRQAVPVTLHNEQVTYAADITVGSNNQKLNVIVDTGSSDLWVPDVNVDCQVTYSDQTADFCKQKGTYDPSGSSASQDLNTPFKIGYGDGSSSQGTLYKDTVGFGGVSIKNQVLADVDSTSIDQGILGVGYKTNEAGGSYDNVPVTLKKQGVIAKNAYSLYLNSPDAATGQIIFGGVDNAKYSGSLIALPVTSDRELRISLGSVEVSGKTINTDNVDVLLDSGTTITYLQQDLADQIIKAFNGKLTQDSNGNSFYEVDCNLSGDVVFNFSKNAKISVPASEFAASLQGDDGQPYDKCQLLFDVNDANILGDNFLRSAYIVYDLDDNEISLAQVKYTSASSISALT

The target in one assay is Secreted aspartic protease 2 (Candida albicans) (UniProt P0CS83). Briefly: Ratio of pepstatin A IC50 to compound IC50 for candida albicans SAP2 by spectrophotometric analysis. A digest of the protocol: (§1)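 SAP2 protease (1 µg/mL solution) incubated with inhibitor in 0.05% (w/v) BSA, 50 mM sodium citrate pH 3.2, 30 min at 37 °C. Reaction stopped with 10% TCA, kept on ice 30 min, then centrifuged. Supernatant A280 read against a BSA-in-citrate blank. ΔOD per minute measured at inhibitor levels of 5, 1 and 0.1 µM and 5, 1 and 0.1 nM. Pepstatin A run as reference at the same concentrations.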
Sequence of Secreted aspartic protease 2 (Candida albicans) (P0CS83 57-398 limits assumed): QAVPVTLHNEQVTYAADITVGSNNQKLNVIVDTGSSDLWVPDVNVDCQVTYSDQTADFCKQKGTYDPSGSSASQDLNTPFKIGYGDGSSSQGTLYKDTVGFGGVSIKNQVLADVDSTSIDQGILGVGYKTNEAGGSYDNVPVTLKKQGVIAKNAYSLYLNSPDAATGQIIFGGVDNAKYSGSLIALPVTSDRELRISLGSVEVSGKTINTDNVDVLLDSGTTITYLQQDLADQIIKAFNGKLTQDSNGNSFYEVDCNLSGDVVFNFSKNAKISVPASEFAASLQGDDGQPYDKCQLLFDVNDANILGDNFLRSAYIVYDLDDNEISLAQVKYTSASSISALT
Regarding `O=C([C@@H]1O[C@H]2CN(Cc3ccccc3)C(=O)[C@@H]1O2)N1CCCCC1`, the Ratio IC50 amounted to 3.

The next assay has as its target T1, Secreted aspartic protease 2 (Candida albicans, UniProt P0CS83). Briefly: Inhibition of candida albicans SAP2. A digest of the protocol:
as §1
`CCCCNC(=O)[C@H](C[C@H](O)[C@H](CC1CCCCC1)NC(=O)[C@H](CCCC)N1CCN(C(=O)N2CCN(C)CC2)[C@H](Cc2ccccc2)C1=O)C(C)C`: affinity was put at a Ki of 12 nM.

In a further assay the target is T1, Secreted aspartic protease 2. Nature of the assay: Inhibition of candida albicans SAP2 using 0.05% BSA as substrate by spectrophotometric analysis. The method, boiled down:
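SAP2 incubated with inhibitor in 0.05% (w/v) BSA substrate, 50 mM sodium citrate pH 3.2, for 30 min at 37 °C. Stopped with 10% (w/v) TCA, held on ice 30 min, centrifuged 3000 g 10 min. Supernatant A280 read against 0.05% BSA in citrate blank. ΔOD per min taken at six inhibitor concentrations, including 5, 1 and 0.1 nM. Pepstatin A run at matching concentrations.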
On to `CC(C)C[C@@H](CO)NC(=O)C1O[C@@H]2CN(Cc3ccccc3)C(=O)[C@H]1O2` (stereo partly drawn), for which the IC50 worked out at 1100 nM.

In turn, `CC(C)C[C@@H](CO)NC(=O)C1O[C@H]2CN(Cc3ccccc3)C(=O)[C@@H]1O2` (stereo partly drawn) gave an IC50 of 550 nM. For the compound `COC(=O)[C@H](CC(C)C)N1C[C@H]2O[C@H](C(=O)N3CCCCC3)[C@H](O2)C1=O`, the IC50 was more than 10000 nM. `COC(=O)[C@@H](CC(C)C)N1C[C@@H]2O[C@@H](C(=O)N3CCCCC3)[C@@H](O2)C1=O`: the 50% inhibitory concentration (IC50) was determined as 890 nM. On the same count and under the same terms, the same measure for `COC(=O)[C@@H](CC(C)C)N1C[C@H]2O[C@H](C(=O)N3CCCCC3)[C@H](O2)C1=O`: 740 nM; for `CC(C)C[C@H](CO)NC(=O)C1O[C@H]2CN(Cc3ccccc3)C(=O)[C@@H]1O2` (stereo partly drawn): more than 10000 nM. Compound `O=C([C@H]1O[C@@H]2CN(Cc3ccccc3)C(=O)[C@H]1O2)N1CCCCC1` gave an IC50 of 980 nM. `CC(C)C[C@H](CO)NC(=O)C1O[C@@H]2CN(Cc3ccccc3)C(=O)[C@H]1O2` (stereo partly drawn) yielded an IC50 of more than 10000 nM. `O=C([C@@H]1O[C@H]2CN(Cc3ccccc3)C(=O)[C@@H]1O2)N1CCCCC1` had an IC50 of 30 nM. Take `COC(=O)[C@H](CC(C)C)N1C[C@@H]2O[C@@H](C(=O)N3CCCCC3)[C@@H](O2)C1=O`: the IC50 worked out at 900 nM. On the same count and under the same terms, the same measure for `CC(C)CC(=O)N[C@H](C(=O)N[C@H](C(=O)N[C@@H](CC(C)C)[C@@H](O)CC(=O)N[C@@H](C)C(=O)N[C@@H](CC(C)C)[C@@H](O)CC(=O)O)C(C)C)C(C)C` [PEPSTATIN]: 90 nM.
